According to PMC10395482 (Heliyon, 2023):

Key:
MHCC97L xenograft = test: MHCC97L subcutaneous xenograft; type: in vivo, BALB/c nude mice; conditions: 14 days
Method in brief: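 Five-week-old male BALB/c nude mice received MHCC97L cells subcutaneously in the axilla (1 × 10^7 cells in 0.1 mL saline). At 50 mm3 they were randomized to groups and given the test compound in saline by tail vein (10, 20, 30 mg/kg; 0.1 mL/20 g). Tumor volume, calculated as (short diameter)2 × long diameter/2, and body weight were recorded every 2 days. Mice were sacrificed after 14 days; one-way ANOVA with Dunnett's test was used.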

[1] = system: chick embryo chorioallantoic membrane; test: Chick chorioallantoic membrane; type: in vivo; conditions: VEGF 0.5 μg, 48 h; n = 5
Method in brief: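 Fertilized eggs were held at 37 °C and 60% humidity for 5 days and turned 180° every 24 h. On day 6 the shell was opened along the air chamber and sterile rubber rings were placed at the aorta. Test compound in saline (0, 10, 50, 250 μM; 50 μL) was added inside the ring, and eggs were sealed for 48 h. Vascular density was calculated as vessel area/view area from stereomicroscope images.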

Clc1ccc(Nc2nnc(Cc3ccncc3)c3ccccc23)cc1 [PTK787]
Tumor Inhibition Rate (MHCC97L xenograft; PTK787 50 mg/kg, n = 5): 88.78% | Tumor Weight (MHCC97L xenograft; PTK787 50 mg/kg, mean ± SD, n = 5, *** p < 0.001 vs saline): 0.146 ± 0.049 *** g | tumor growth, volume and weight (in words) (MHCC97L xenograft; SAIF 10, 20, 30 mg/kg or PTK787 50 mg/kg, vs control): decreased MHCC97L transplanted tumor growth and significantly reduced mean tumor volume

VEGF
angiogenesis in CAM, VEGF alone [1]: significantly increased neoangiogenesis
